Measured values reported in ChEMBL document CHEMBL1153132, “Novel sulfamoyl benzamides as selective CB(2) agonists with improved in vitro metabolic stability” (Bioorg Med Chem Lett, 2010).
The source made the active and inactive calls.

Legend:
Cannabinoid receptor 2 [1] = molecular target: T1, Cannabinoid receptor 2 (Homo sapiens, UniProt P34972); experiment: Displacement of [3H]CP-55940 from human CB2 receptor
Procedure, shortened: (§1)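 Membranes with cloned human CB1 or CB2 receptors; test ligand displaces [3H]CP-55940; Ki values are geometric means of at least three separate determinations.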
Target sequence in this assay (P34972 whole entry): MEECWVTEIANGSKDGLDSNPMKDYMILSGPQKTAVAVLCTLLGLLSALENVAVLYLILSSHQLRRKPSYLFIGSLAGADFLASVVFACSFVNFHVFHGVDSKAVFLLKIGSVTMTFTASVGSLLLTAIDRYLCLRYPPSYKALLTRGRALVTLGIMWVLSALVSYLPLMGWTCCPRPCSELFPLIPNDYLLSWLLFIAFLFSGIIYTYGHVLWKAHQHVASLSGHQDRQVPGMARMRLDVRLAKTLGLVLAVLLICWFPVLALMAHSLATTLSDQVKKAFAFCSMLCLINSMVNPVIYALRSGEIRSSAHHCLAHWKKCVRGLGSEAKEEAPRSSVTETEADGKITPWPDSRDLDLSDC

Cannabinoid receptor 2 [2] = molecular target: T2, Cannabinoid receptor 2 (Rattus norvegicus, UniProt Q9QZN9); experiment: Agonist activity at rat brain CB2 receptor by GTPgammaS binding assay; assay type: functional
T2 sequence (Q9QZN9 whole entry): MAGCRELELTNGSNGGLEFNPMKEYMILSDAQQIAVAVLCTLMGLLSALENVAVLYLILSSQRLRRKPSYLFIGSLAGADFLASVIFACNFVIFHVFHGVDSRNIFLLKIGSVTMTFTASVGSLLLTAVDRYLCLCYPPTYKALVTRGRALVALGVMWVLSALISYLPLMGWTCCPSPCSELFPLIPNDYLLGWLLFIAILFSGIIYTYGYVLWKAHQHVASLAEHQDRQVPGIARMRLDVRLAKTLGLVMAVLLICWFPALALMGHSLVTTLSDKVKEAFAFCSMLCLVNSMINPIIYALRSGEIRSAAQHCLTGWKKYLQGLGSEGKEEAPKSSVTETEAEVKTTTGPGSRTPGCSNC

Cannabinoid receptor 2 [3] = molecular target: T1, Cannabinoid receptor 2; experiment: Inhibition of [3H]CP-55940 binding to human CB2 receptor at 10 uM
Target sequence in this assay (P34972 whole entry, looked up): as the sequence (P34972 whole entry) above

Cannabinoid receptor 1 = Cannabinoid receptor 1 (Homo sapiens, UniProt P21554); experiment: Displacement of [3H]CP-55940 from human CB1 receptor; procedure, shortened: as §1
Sequence of Cannabinoid receptor 1 (P21554 whole entry): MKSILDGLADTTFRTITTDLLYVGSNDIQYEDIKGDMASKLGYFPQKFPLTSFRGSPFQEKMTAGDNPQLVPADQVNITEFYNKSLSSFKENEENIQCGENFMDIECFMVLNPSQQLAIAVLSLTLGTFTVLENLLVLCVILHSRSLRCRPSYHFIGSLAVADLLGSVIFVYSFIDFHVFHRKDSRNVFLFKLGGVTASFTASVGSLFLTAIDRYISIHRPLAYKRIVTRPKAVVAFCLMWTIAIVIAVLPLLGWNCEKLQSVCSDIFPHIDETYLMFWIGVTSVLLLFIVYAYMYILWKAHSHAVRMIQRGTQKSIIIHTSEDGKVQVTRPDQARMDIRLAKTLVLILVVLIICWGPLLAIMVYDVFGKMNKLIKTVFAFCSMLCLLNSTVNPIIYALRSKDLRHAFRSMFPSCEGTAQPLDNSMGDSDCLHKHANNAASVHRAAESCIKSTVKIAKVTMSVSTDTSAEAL

Homo sapiens = organism: Homo sapiens; experiment: Selectivity, ratio of Ki for human CB1 to Ki for human CB2
Procedure, shortened: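 Ki at each receptor came from displacement of [³H]CP-55940 binding in membranes containing cloned human CB₁ or CB₂ receptor. Ki values are geometric means of at least three separate determinations. Selectivity is Ki CB₁ divided by Ki CB₂.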

Liver microsomes [4] = experiment: Metabolic stability in rat liver microsomes; assay type: ADME, Microsome
Procedure, shortened: (§2)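 Parent compound incubated with rat (RLM) or human (HLM) liver microsomes for 30 min; result given as % parent remaining.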

Liver microsomes [5] = experiment: Metabolic stability in human liver microsomes; assay type: ADME, Microsome; procedure, shortened: as §2
[6] = Clearance in Sprague-Dawley rat at 1 mg/kg, iv; assay type: ADME, organism-based; design: dose 1 mg/kg, route intravenous; settings: in vivo
[7] = Volume of distribution at steady state in Sprague-Dawley rat at 1 mg/kg, iv; assay type: ADME, organism-based; design: dose 1 mg/kg, route intravenous; settings: in vivo, read-out: Vdss
[8] = Half life in Sprague-Dawley rat at 1 mg/kg, iv; assay type: ADME, organism-based; design: dose 1 mg/kg, route intravenous; settings: in vivo
[9] = AUC (0 to infinity) in Sprague-Dawley rat at 1 mg/kg, iv; assay type: ADME, organism-based; design: time infinity, dose 1 mg/kg, route intravenous; settings: plasma
[10] = AUC (0 to infinity) in Sprague-Dawley rat at 100 mg/kg, po; assay type: ADME, organism-based; design: time infinity, dose 100 mg/kg, route oral; settings: plasma
[11] = Tmax in Sprague-Dawley rat at 100 mg/kg, po; assay type: ADME, organism-based; design: dose 100 mg/kg, route oral; settings: in vivo
Procedure, shortened: (§3)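 Male Sprague-Dawley rats dosed 100 mg/kg po. Cmax and oral F are mean ± SD of three animals; F is referenced to a 1.0 mg/kg iv dose; Tmax is given as median and range.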

[12] = Cmax in Sprague-Dawley rat at 100 mg/kg, po; assay type: ADME, organism-based; design: dose 100 mg/kg, route oral; settings: in vivo; procedure, shortened: as §3
[13] = Oral bioavailability in Sprague-Dawley rat at 100 mg/kg; assay type: ADME, organism-based; settings: in vivo; procedure, shortened: as §3
Rattus norvegicus = experiment: Antiallodynic effect against rat hind paw insition model assessed as paw withdrawal at 30 mg/kg, ip; assay type: functional, organism-based; design: dose 30 mg/kg
Procedure, shortened: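 Rat hindpaw incision surgery model with vehicle and morphine treatment groups. Mechanical paw withdrawal threshold of the left hindpaw was followed over time. Data are mean ± SEM; one-way ANOVA with post-hoc protected t-test versus the vehicle-treated surgery group.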

Compound	Ki (Cannabinoid receptor 2 [1]) [nM]	EC50 (Cannabinoid receptor 2 [2]) [nM]	Ki (Cannabinoid receptor 1) [nM]	Ratio Ki (Homo sapiens)	Stability (Liver microsomes [4]) [%]	Stability (Liver microsomes [5]) [%]	other results
CCC(C)(C)C(=O)Nc1cc(C)c(C)c(S(=O)(=O)N2CC[C@H](O)C2)c1	90	73	–	–	–	–	inhibition (Cannabinoid receptor 2 [3]): 6.3%
CCC(C)(C)C(=O)Nc1cc(C)c(C)c(S(=O)(=O)NC2CCCC2)c1	94	98	3400	36	–	–	–
Cc1cc(NC(=O)C(C)(C)C)cc(S(=O)(=O)N2CCOCC2)c1C	40	90	3100	78	37	52	–
CCC(C)(C)C(=O)Nc1cc(C)c(C)c(S(=O)(=O)N2CCSC2)c1	6.9	12	2100	300	0	0	–
CCC(C)(C)C(=O)Nc1cc(C)c(C)c(S(=O)(=O)N2CCCCC2)c1	2.7	13	650	240	0	0	–
Cc1cc(NC(=O)C(C)(C(F)(F)F)C(F)(F)F)cc(S(=O)(=O)N2CCOCC2)c1C	6.6	11	780	120	22	11	–
Cc1cc(NC(=O)C(C)(C)O)cc(S(=O)(=O)N2CCOCC2)c1C	2080	–	–	–	–	–	–
CCCC(C)(C)C(=O)Nc1cc(C)c(C)c(S(=O)(=O)N2CCOCC2)c1	9.7	21	830	86	9	1	–
CCC(C)(C)C(=O)Nc1cc(S(=O)(=O)N2CCOCC2)c(C)cc1C	760	–	–	–	–	–	–
CCC(C)(C)C(=O)Nc1cc2c(c(S(=O)(=O)N3CCOCC3)c1)CCCC2	14	1400	1400	100	2	1	–
CCC(C)(C)C(=O)Nc1cc2c(c(S(=O)(=O)N3CCOCC3)c1)CCC2	12	1700	1700	140	9	10	–
CCC(C)(C)C(=O)Nc1cc(S(=O)(=O)N2CCOCC2)cc(C)c1C	–	–	–	–	–	–	inhibition (Cannabinoid receptor 2 [3]): 15%
CCC(C)(C)C(=O)Nc1cc(S(=O)(=O)N2CCOCC2)c(C)c(C)c1C	410	–	–	–	–	–	–
CCCCC(C)(C)C(=O)Nc1cc(C)c(C)c(S(=O)(=O)N2CCOCC2)c1	1.1	82	140	130	0	0	–
Cc1cc(NC(=O)C2C(C)(C)C2(C)C)cc(S(=O)(=O)N2CCOCC2)c1C	16	66	1100	69	31	17	–
CCC(C)(C)C(=O)Nc1cc(C)c(C)c(S(=O)(=O)N2CCC[C@@H]2CO)c1	43	98	–	–	–	–	inhibition (Cannabinoid receptor 2 [3]): 8.3%
CCC(C)(C)C(=O)Nc1ccc(C)c(S(=O)(=O)N2CCOCC2)c1	290	–	–	–	–	–	–
COCCC(C)(C)C(=O)Nc1cc(C)c(C)c(S(=O)(=O)N2CCOCC2)c1	110	–	–	–	–	–	–
CCC(C)(C)C(=O)Nc1cc(C)c(C)c(S(=O)(=O)NCC2CC2)c1	66	135	3800	57	–	–	–
CCC(C)(C)C(=O)Nc1cc(C)c(C)c(S(=O)(=O)N2CCCCCC2)c1	9	22	1800	200	0	0	–
CCC(C)(C)C(=O)Nc1cc(C)c(C)c(S(=O)(=O)N2CCOCC2)c1	17	38	2500	150	28	17	clearance [6]: 70 mL/min/kg; Vd [7]: 2.5 L/kg; half-life [8]: 0.7 h; AUC(0-inf) [9]: 237 ng·h/mL; AUC(0-inf) [10]: 4800 ng·h/mL; Tmax [11]: 6 h; Cmax [12]: 1220 ng/mL; bioavailability [13]: 22%; Activity (Rattus norvegicus): Active
Cc1cc(NC(=O)C(C)(C)c2ccccc2)cc(S(=O)(=O)N2CCOCC2)c1C	120	–	–	–	–	–	–
CCC(C)(C)C(=O)Nc1cc(C)c(C)c(S(=O)(=O)N2CCS(=O)(=O)CC2)c1	8.4	20	–	–	10	1	inhibition (Cannabinoid receptor 2 [3]): 18%
Cc1ccc(NC(=O)C2C(C)(C)C2(C)C)cc1S(=O)(=O)N1CCOCC1	–	11	–	150	2	1	–
